As usually defined, the Ki is a dissociation constant, usually derived from enzyme kinetics or from competition with a known ligand.

In one data set the target is D(2) dopamine receptor (Homo sapiens, UniProt P14416). In words: Displacement of [3H]-N-methylspiperone from human dopamine D2 receptor expressed in HEK293 cell membranes after 1 hr by liquid scintillation counting analysis. In general terms: Loss of bound radioactivity is the signal in a displacement assay; it reports binding, not function.
The next data set concerns the target D(3) dopamine receptor (Homo sapiens, UniProt P35462). Description: Displacement of [3H]-N-methylspiperone from human dopamine D3 receptor expressed in HEK293 cell membranes after 1 hr by liquid scintillation counting analysis.
The next data set concerns the target T1, D(4) dopamine receptor (Homo sapiens, UniProt P21917).
T1 sequence (P21917 whole entry): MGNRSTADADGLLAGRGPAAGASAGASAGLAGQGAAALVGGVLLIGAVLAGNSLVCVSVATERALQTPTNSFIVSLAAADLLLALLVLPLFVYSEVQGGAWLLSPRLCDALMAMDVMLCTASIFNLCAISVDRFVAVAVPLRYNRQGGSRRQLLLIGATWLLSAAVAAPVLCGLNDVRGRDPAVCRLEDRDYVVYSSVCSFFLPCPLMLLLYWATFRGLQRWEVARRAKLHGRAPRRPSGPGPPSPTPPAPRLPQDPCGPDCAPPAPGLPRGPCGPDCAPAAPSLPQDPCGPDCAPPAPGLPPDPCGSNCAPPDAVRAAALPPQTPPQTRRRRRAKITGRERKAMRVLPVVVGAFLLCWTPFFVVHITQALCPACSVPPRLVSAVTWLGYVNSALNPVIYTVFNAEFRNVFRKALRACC
In words: Displacement of [3H]-N-methylspiperone from human dopamine D4 receptor expressed in HEK293 cell membranes after 1 hr by liquid scintillation counting analysis.

The next data set is filed under the species Homo sapiens. In words: Selectivity ratio of Ki for human dopamine D2 receptor to Ki for human dopamine D3 receptor. In short, it runs like this:
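Ki values from [3H]N-methylspiperone (0.4 nM) competition in membranes from HEK293 cells stably expressing human D2R or D3R, 10 μg protein per tube. Incubated 1 h at room temperature in triplicate, with 10 μM butaclamol defining nonspecific binding. […] Ratio is D2R Ki divided by D3R Ki.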

The nature of data set [1]: Metabolic stability in mouse liver microsomes assessed as compound remaining at 1 uM after 60 mins by LC/MS/MS analysis in presence of NADPH regenerating system. The following applies: read-out: Stability. The data set is classed as ADME. A general note: Liver microsomes are vesicles of endoplasmic reticulum, rich in cytochrome P450 enzymes.
Data set [2] in a line: Metabolic stability in mouse liver microsomes assessed as compound remaining at 1 uM after 30 mins by LC/MS/MS analysis in presence of NADPH regenerating system. The format is ADME. The following applies: read-out: Stability. In short, it runs like this:
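Mouse liver microsomes at 0.2 mg/mL with compound at 1 μM final, in 100 mM potassium phosphate pH 7.4. Reaction started by adding microsomes, triplicate. Sampled at 0, 30 and 60 min and quenched with ice-cold acetonitrile plus internal standard. Percent parent remaining measured by LC/MS/MS. Controls lacking NADPH were run; testosterone served as positive control.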

Sequence of D(2) dopamine receptor (P14416 whole entry): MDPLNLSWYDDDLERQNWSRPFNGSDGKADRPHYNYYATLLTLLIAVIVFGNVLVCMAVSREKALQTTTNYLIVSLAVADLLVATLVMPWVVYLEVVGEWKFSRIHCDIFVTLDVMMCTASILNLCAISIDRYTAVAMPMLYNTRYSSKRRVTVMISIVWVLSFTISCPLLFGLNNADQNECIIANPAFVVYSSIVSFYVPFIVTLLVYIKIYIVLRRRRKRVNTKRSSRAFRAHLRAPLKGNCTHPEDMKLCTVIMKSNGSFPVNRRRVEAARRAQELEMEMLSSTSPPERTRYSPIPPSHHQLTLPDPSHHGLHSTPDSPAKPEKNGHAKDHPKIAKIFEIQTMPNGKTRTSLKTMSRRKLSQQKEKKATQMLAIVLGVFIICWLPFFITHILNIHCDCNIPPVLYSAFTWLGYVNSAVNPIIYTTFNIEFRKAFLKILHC
Sequence of D(3) dopamine receptor (P35462 whole entry): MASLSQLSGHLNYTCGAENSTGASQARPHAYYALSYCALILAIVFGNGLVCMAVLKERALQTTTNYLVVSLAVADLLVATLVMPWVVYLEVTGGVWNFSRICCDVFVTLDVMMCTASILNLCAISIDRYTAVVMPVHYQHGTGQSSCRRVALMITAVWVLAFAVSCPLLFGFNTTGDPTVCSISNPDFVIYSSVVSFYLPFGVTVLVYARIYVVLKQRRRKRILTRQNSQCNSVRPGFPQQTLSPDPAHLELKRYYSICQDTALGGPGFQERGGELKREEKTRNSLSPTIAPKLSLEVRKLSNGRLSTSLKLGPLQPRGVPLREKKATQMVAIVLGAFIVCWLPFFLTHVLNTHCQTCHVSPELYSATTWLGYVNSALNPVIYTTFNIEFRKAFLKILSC

For the compound `COc1ccccc1N1CCN(CCCCn2cc(-c3ccc4c(c3)Cc3ccccc3-4)nn2)CC1`, the figures for the Ki on D(2) dopamine receptor, at D(3) dopamine receptor and at D(4) dopamine receptor were 50.1 nM, 5.55 nM and 588 nM, respectively. In addition, in the data set filed under Homo sapiens, the Ratio Ki was 9.

On to `COc1ccccc1N1CCN(CC(O)CCn2cc(-c3ccc4ccccc4c3)nn2)CC1` (racemic), for which the inhibition constant Ki on D(2) dopamine receptor is 189 nM; at D(3) dopamine receptor it was 40.7 nM; at D(4) dopamine receptor it was greater than 2000 nM. In addition, the Ratio Ki in the data set listed under Homo sapiens came to 4.6.

Regarding `Clc1cccc(N2CCN(CCCCc3cn(-c4ccc5[nH]ccc5c4)nn3)CC2)c1Cl`, the Ki amounted to 46.6 nM on D(2) dopamine receptor, 1 nM at D(3) dopamine receptor and 510 nM at D(4) dopamine receptor. In addition, the Ratio Ki in the data set filed under Homo sapiens stood at 47.

In the case of `OC(CCn1cc(-c2cnc3ccccc3c2)nn1)CN1CCN(c2cccc(Cl)c2Cl)CC1` (racemic), the Ki on D(2) dopamine receptor is 244 nM; at D(3) dopamine receptor, 18 nM. Besides, the Ratio Ki in the data set filed under Homo sapiens worked out at 14. In data set [1], the remaining at 1 h, 1 µM was found to be 26%.

For `Clc1cccc(N2CCN(CCCCc3cn(-c4ccc5ccccc5c4)nn3)CC2)c1Cl`, the inhibition constant (Ki) on D(2) dopamine receptor was 80.8 nM; at D(3) dopamine receptor it was 3.8 nM; on D(4) dopamine receptor it was greater than 2000 nM. Besides, in the data set filed under Homo sapiens, the Ratio Ki came out at 21.

Consider `COc1ccccc1N1CCN(CC(O)CCn2cc(-c3ccccc3)nn2)CC1` (racemic), for which the inhibition constant (Ki) was 1210 nM at D(2) dopamine receptor, 173 nM on D(3) dopamine receptor and greater than 3000 nM at D(4) dopamine receptor. Besides, in the data set listed under Homo sapiens, the Ratio Ki worked out at 7.

In the case of `COc1ccccc1N1CCN(CCCCn2cc(-c3ccc4ncccc4c3)nn2)CC1`, the inhibition constant Ki at D(2) dopamine receptor worked out at 42.5 nM; on D(3) dopamine receptor, 6.73 nM; on D(4) dopamine receptor, 269 nM. The Ratio Ki in the data set filed under Homo sapiens came out at 6.3.

For the compound `COc1ccccc1N1CCN(CCCCn2cc(-c3ccc(-c4ccccc4)cc3)nn2)CC1`, the Ki on D(2) dopamine receptor was 69 nM; on D(3) dopamine receptor it was 5.88 nM; on D(4) dopamine receptor, 425 nM. Also, the Ratio Ki in the data set filed under Homo sapiens amounted to 12.

For the compound `OC(CCn1cc(-c2ccc3ccccc3c2)nn1)CN1CCN(c2cccc(Cl)c2Cl)CC1` (racemic), the Ki is 18800 nM at D(2) dopamine receptor, 25.2 nM at D(3) dopamine receptor and greater than 20000 nM on D(4) dopamine receptor. In the data set filed under Homo sapiens, the Ratio Ki worked out at 745.

Consider `COc1ccccc1N1CCN(CCCCc2cn(-c3ccc4[nH]ccc4c3)nn2)CC1`, for which the Ki on D(2) dopamine receptor was 51.8 nM; at D(3) dopamine receptor, 3.1 nM; at D(4) dopamine receptor, 353 nM. In addition, the Ratio Ki in the data set filed under Homo sapiens came out at 17.

In the case of `Clc1cccc(N2CCN(CCCCn3cc(-c4ccc5[nH]ccc5c4)nn3)CC2)c1Cl`, the results for the inhibition constant (Ki) at D(2) dopamine receptor, on D(3) dopamine receptor and at D(4) dopamine receptor were 56.1 nM, 1.47 nM and greater than 2000 nM, respectively. Besides, the Ratio Ki in the data set filed under Homo sapiens is 38.

`COc1ccccc1N1CCN(CCCCc2cn(-c3ccc4c(c3)Cc3ccccc3-4)nn2)CC1`: the Ki at D(2) dopamine receptor turned out to be 57.2 nM; at D(3) dopamine receptor, 1.59 nM; at D(4) dopamine receptor, 329 nM. For the same compound, the Ratio Ki in the data set listed under Homo sapiens is 36.

Consider `Clc1cccc(N2CCN(CCCCn3cc(-c4ccc5ccccc5c4)nn3)CC2)c1Cl`, for which the values for the Ki at D(2) dopamine receptor, on D(3) dopamine receptor and at D(4) dopamine receptor were 103 nM, 7.7 nM and greater than 1000 nM, respectively. The Ratio Ki in the data set listed under Homo sapiens is 13.

As for `COc1ccccc1N1CCN(CCCCn2cc(-c3ccc4[nH]ccc4c3)nn2)CC1`, the inhibition constant Ki on D(2) dopamine receptor came out at 43.7 nM; at D(3) dopamine receptor it was 5.48 nM; at D(4) dopamine receptor, 222 nM. For the same compound, in the data set filed under Homo sapiens, the Ratio Ki was 8.

`Clc1cccc(N2CCN(CCCCn3cc(-c4ccc5c(c4)Cc4ccccc4-5)nn3)CC2)c1Cl`: the Ki at D(2) dopamine receptor was 885 nM; on D(3) dopamine receptor, 14 nM; on D(4) dopamine receptor, greater than 20000 nM. In addition, the Ratio Ki in the data set filed under Homo sapiens was determined as 63.

As to `COc1ccccc1N1CCN(CCCCn2cc(-c3ccc4ccccc4c3)nn2)CC1`, the Ki at D(2) dopamine receptor came out at 23.3 nM; on D(3) dopamine receptor it was 11.1 nM; at D(4) dopamine receptor, 232 nM. Further, the Ratio Ki in the data set filed under Homo sapiens was determined as 2.1.

Turning to `COc1ccccc1N1CCN(CCCCn2cc(-c3ccccc3)nn2)CC1`, the values for the inhibitory constant (Ki) on D(2) dopamine receptor, at D(3) dopamine receptor and on D(4) dopamine receptor were 137 nM, 22.9 nM and 480 nM, respectively. Moreover, the Ratio Ki in the data set listed under Homo sapiens is 6.

Consider `COc1ccccc1N1CCN(CCCCc2cn(-c3ccc4ccccc4c3)nn2)CC1`, for which the Ki on D(2) dopamine receptor came to 31.5 nM; on D(3) dopamine receptor, 2.93 nM; at D(4) dopamine receptor, 299 nM. Besides, the Ratio Ki in the data set filed under Homo sapiens was 11.

Consider `COc1ccccc1N1CCN(CCCCc2cn(-c3ccccc3)nn2)CC1`, for which the Ki on D(2) dopamine receptor amounted to 53.6 nM; on D(3) dopamine receptor it was 5.42 nM; at D(4) dopamine receptor, 486 nM. Further, in the data set filed under Homo sapiens, the Ratio Ki turned out to be 10.

In the case of `Clc1cccc(N2CCN(CCCCc3cn(-c4ccc5c(c4)Cc4ccccc4-5)nn3)CC2)c1Cl`, the Ki came out at 424 nM at D(2) dopamine receptor, 5.05 nM at D(3) dopamine receptor and 4450 nM at D(4) dopamine receptor. The Ratio Ki in the data set filed under Homo sapiens came to 84.

On to `COc1ccccc1N1CCN(CC(O)CCn2cc(-c3ccc4c(c3)Cc3ccccc3-4)nn2)CC1` (racemic), for which the values for the Ki on D(2) dopamine receptor, at D(3) dopamine receptor and at D(4) dopamine receptor were 607 nM, 18.5 nM and greater than 1000 nM, respectively. Further, the Ratio Ki in the data set filed under Homo sapiens is 33.

`OC(CCn1cc(-c2ccc3[nH]ccc3c2)nn1)CN1CCN(c2cccc(Cl)c2Cl)CC1` (racemic): the inhibition constant Ki at D(2) dopamine receptor is 963 nM; on D(3) dopamine receptor, 5.85 nM. Further, in the data set listed under Homo sapiens, the Ratio Ki is 165. Besides, the remaining at 1 h, 1 µM in data set [1] was 35%. In addition, the remaining at 0.5 h, 1 µM in data set [2] came to 45%.

Take `Clc1cccc(N2CCN(CCCCn3cc(-c4ccc(-c5ccccc5)cc4)nn3)CC2)c1Cl`: the Ki at D(2) dopamine receptor was 2590 nM; on D(3) dopamine receptor it was 8.32 nM; on D(4) dopamine receptor it was greater than 10000 nM. The Ratio Ki in the data set listed under Homo sapiens was found to be 311.

Regarding `COc1ccccc1N1CCN(CC(O)CCn2cc(-c3ccc4[nH]ccc4c3)nn2)CC1` (racemic), the Ki on D(2) dopamine receptor stood at 789 nM; on D(3) dopamine receptor, 33.6 nM. In the data set filed under Homo sapiens, the Ratio Ki is 23. Further, the remaining at 1 h, 1 µM in data set [1] came out at 27%. For the same compound, the remaining at 0.5 h, 1 µM in data set [2] came out at 44%.

On to `Clc1cccc(N2CCN(CCCCn3cc(-c4ccc5ncccc5c4)nn3)CC2)c1Cl`, for which the Ki on D(2) dopamine receptor was 53.9 nM; at D(3) dopamine receptor, 1.35 nM; on D(4) dopamine receptor, greater than 1000 nM. Moreover, in the data set filed under Homo sapiens, the Ratio Ki amounted to 40.

As for `COc1ccccc1N1CCN(CC(O)CCn2cc(-c3ccc4ncccc4c3)nn2)CC1` (racemic), the inhibition constant (Ki) is 424 nM at D(2) dopamine receptor, 68.2 nM at D(3) dopamine receptor and greater than 3000 nM at D(4) dopamine receptor. In addition, the Ratio Ki in the data set listed under Homo sapiens was determined as 6.2.

Consider `OC(CCn1cc(-c2ccc(-c3ccccc3)cc2)nn1)CN1CCN(c2cccc(Cl)c2Cl)CC1` (racemic), for which the figures for the Ki on D(2) dopamine receptor, on D(3) dopamine receptor and at D(4) dopamine receptor were 15100 nM, 55.8 nM and greater than 7000 nM, respectively. In addition, the Ratio Ki in the data set listed under Homo sapiens came to 270.

Take `O=C(NCCC(O)CN1CCN(c2cccc(Cl)c2Cl)CC1)c1cnc2ccccc2c1` (stereo unspecified): the Ki was found to be 321 nM at D(2) dopamine receptor and 2.91 nM on D(3) dopamine receptor. Further, the Ratio Ki in the data set filed under Homo sapiens worked out at 110. Moreover, the remaining at 1 h, 1 µM in data set [1] came out at 4%.

Take `COc1ccccc1N1CCN(CC(O)CCn2cc(-c3ccc(-c4ccccc4)cc3)nn2)CC1` (racemic): the results for the inhibition constant Ki on D(2) dopamine receptor, at D(3) dopamine receptor and at D(4) dopamine receptor were 819 nM, 30.5 nM and greater than 2000 nM, respectively. For the same compound, the Ratio Ki in the data set filed under Homo sapiens came to 27.

Consider `COc1ccccc1-c1cn(CCC(O)CN2CCN(c3ccccc3OC)CC2)nn1` (racemic), for which the results for the Ki at D(2) dopamine receptor, at D(3) dopamine receptor and at D(4) dopamine receptor were 1020 nM, 493 nM and greater than 3000 nM, respectively. In addition, the Ratio Ki in the data set listed under Homo sapiens came to 2.1.

In the case of `COc1ccccc1N1CCN(CCCCc2cn(-c3cccc4ncccc34)nn2)CC1`, the inhibitory constant (Ki) on D(2) dopamine receptor is 83.4 nM; at D(3) dopamine receptor it was 13.1 nM; at D(4) dopamine receptor, greater than 1000 nM. In addition, the Ratio Ki in the data set filed under Homo sapiens came out at 6.4.

Values taken from ChEMBL document CHEMBL3588746, “Using click chemistry toward novel 1,2,3-triazole-linked dopamine D3 receptor ligands” (Bioorg Med Chem, 2015).
